Data on one compound can be found in ChEMBL document CHEMBL4011662 (J Med Chem, 2017).

SMILES strings stand for the structures.

What all share (type): cell-based
In assay [1] the target is Probable G-protein coupled receptor 34 (Mus musculus) (UniProt Q9R1K6). The assay is described as follows: Intrinsic activity at mouse GPR34 expressed in HEK293 cells co-transfected with AP-TGFalpha/chimeric […] assessed as induction of ectodomain shedding of membrane bound AP-TGFalpha after 1 hr relative to O-(Hydroxy(((2R,3R)-2-(((3-(2-((3-phenoxybenzyl)oxy)phenyl)- propanoyl)oxy)methyl)tetrahydro-2H-pyran-3-yl)oxy)phosphoryl)- L-serine. A digest of the protocol:
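Relative intrinsic activity (RIA) was Emax/EC50 relative to that of a positive control agonist, whose RIA is defined as 1. Emax and EC50 came from sigmoid fits of receptor-specific AP-TGFα release in the HEK293A shedding assay, with human GPR34 for line 5 and mouse GPR34 for line 6, after 1 h at 37 °C.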

Assay [2] deals with Probable G-protein coupled receptor 34 (Mus musculus, UniProt Q9R1K6). Kind of assay: Agonist activity at mouse GPR34 expressed in HEK293 cells co-transfected with AP-TGFalpha/chimeric Galphaq/i1 assessed as induction of ectodomain shedding of membrane bound AP-TGFalpha after 1 hr. A digest of the protocol: (§1)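 HEK293A cells transiently co-transfected with AP-TGFα, chimeric Gαq/i1 and GPR34 (human for line 1, mouse for line 3) or empty vector (mock). After 24 h, cells were suspended in HBSS with 5 mM HEPES pH 7.4 and preincubated 30 min with 10 μM (final) Ki16425. Compounds in HBSS with 0.01% fatty acid-free BSA were added for 1 h at 37 °C. AP activity in medium and on cells was read as OD405 with p-NPP after 1 h at room temperature.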

Assay [3] concerns the target T1, Probable G-protein coupled receptor 34 (Homo sapiens, UniProt Q9UPC5). The assay is described as follows: Intrinsic activity at human GPR34 expressed in HEK293 cells co-transfected with AP-TGFalpha/chimeric Galphaq/i1 assessed as induction of AP-TGFalpha release after 1 hr relative to O-(Hydroxy(((2R,3R)-2-(((3-(2-((3-phenoxybenzyl)oxy)phenyl)- propanoyl)oxy)methyl)tetrahydro-2H-pyran-3-yl)oxy)phosphoryl)- L-serine.

Assay [4] has as its target T1, Probable G-protein coupled receptor 34. Kind of assay: Agonist activity at human GPR34 expressed in HEK293 cells co-transfected with AP-TGFalpha/chimeric Galphaq/i1 assessed as induction of AP-TGFalpha release after 1 hr. As to conditions: read-out: EC50. A digest of the protocol: as §1
For assay [5] the target is unchanged. Kind of assay: Agonist activity at human GPR34 expressed in HEK293 cells co-transfected with AP-TGFalpha/chimeric Galphaq/i1 assessed as induction of AP-TGFalpha release after 1 hr relative to control. A digest of the protocol: (§2)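 Same AP-TGFα shedding set-up in HEK293A (human GPR34 for line 2, mouse for line 4). Release was the %AP-TGFα in medium minus vehicle, then minus the mock-transfected response. Emax (% AP-TGFα release) and LogEC50 came from four-parameter sigmoid fits of plateau or semiplateau curves, as mean ± SEM of n independent experiments.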

For assay [6], the target named is Probable G-protein coupled receptor 34 (Mus musculus) (UniProt Q9R1K6). The assay is described as follows: Agonist activity at mouse GPR34 expressed in HEK293 cells co-transfected with AP-TGFalpha/chimeric Galphaq/i1 assessed as induction of ectodomain shedding of membrane bound AP-TGFalpha after 1 hr relative to control. A digest of the protocol:
as §2

T1 sequence (Q9UPC5 whole entry): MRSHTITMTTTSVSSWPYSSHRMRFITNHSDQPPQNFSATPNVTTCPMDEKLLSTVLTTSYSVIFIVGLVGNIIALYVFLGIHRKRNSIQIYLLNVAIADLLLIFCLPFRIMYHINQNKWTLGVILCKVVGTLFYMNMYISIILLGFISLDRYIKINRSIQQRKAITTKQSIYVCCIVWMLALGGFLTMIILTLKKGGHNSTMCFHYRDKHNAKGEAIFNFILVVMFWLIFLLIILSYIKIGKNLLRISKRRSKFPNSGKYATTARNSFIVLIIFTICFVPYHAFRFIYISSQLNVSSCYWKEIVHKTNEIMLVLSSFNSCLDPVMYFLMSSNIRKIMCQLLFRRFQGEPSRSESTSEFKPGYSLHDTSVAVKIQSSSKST
Sequence of Probable G-protein coupled receptor 34 (Mus musculus) (Q9R1K6 whole entry, the tested form may be a part): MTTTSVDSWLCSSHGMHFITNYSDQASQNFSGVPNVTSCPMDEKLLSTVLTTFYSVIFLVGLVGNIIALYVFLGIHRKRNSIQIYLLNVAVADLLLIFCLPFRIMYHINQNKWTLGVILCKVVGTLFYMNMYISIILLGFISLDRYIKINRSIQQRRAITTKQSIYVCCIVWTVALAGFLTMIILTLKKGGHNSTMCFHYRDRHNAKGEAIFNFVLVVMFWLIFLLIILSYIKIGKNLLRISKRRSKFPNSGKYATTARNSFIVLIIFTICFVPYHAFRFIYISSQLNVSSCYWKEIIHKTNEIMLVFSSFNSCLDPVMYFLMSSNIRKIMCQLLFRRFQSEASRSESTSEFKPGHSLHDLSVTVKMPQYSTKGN
Sequence of Probable G-protein coupled receptor 34 (Mus musculus, UniProt Q9R1K6) (Q9R1K6 whole entry, the tested form may be a part): as above

Usually EC50 stands for the concentration that produces a half-maximal response. One may read the Emax as the greatest response seen or fitted, relative to the assay's reference. `CC(C)(C)c1cccc(-c2ccc(Oc3cccc(COc4ccccc4CCC(=O)OCCCOP(=O)(O)OC[C@H](N)C(=O)O)c3)cc2)c1`: the Intrinsic activity in assay [1] was found to be 7.7; in assay [3], 8.6. Moreover, the EC50 in assay [2] was 14 nM; in assay [4] it was 15 nM. The maximum response (Emax) turned out to be 18.8% in assay [5] and 15.9% in assay [6].
